Data set [1] concerns the target T1, Retinoic acid receptor RXR-alpha (Homo sapiens) (UniProt P19793).
T1 sequence (whole entry): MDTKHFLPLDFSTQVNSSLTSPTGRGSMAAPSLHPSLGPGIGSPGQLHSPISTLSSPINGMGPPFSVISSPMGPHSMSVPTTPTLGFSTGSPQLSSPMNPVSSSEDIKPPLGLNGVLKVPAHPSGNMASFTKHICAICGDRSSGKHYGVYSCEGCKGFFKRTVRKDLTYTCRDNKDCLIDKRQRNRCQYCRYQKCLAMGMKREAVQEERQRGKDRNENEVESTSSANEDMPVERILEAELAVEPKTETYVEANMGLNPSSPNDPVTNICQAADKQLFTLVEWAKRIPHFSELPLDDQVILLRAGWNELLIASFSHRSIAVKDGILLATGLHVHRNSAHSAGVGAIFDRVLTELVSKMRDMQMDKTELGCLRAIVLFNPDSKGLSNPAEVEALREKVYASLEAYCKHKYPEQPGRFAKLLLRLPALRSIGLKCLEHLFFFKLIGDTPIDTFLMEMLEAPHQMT
The experiment in a line: Partial agonist activity at RXRalpha (unknown origin) expressed in COS1 cells after 18 hrs by luciferase reporter gene assay relative to bexarotene. Type of data set: cell-based. The settings on record: COS-1. The gist of the method:
(§1)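 COS-1 cells in DMEM with 10% FBS at 37 °C, 5% CO2, transfected with RXRα, an RXR-response-element luciferase reporter and a SEAP background vector. Cells were seeded at about 2.0 × 10⁴ per well with compound (DMSO below 1%) for 18 h. Luciferase was normalized to SEAP and expressed relative to 1 μM reference RXR full agonist as 100%. EC50 came from full dose-response curves. Triplicates, at least three experiments.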
On the technique in general: Reporter assays use an easily measured gene product as a stand-in for the process of interest.

For data set [2], the target named is T2, Retinoic acid receptor RXR-alpha (Homo sapiens, UniProt P19793).
T2 sequence (P19793 whole entry): T1 sequence (whole entry)
The experiment in a line: Partial agonist activity at RXRalpha (unknown origin) expressed in COS1 cells after 18 hrs by luciferase reporter gene assay. Type of data set: cell-based, COS-1. The gist of the method: as §1

The target of data set [3] is T1, Retinoic acid receptor RXR-alpha (Homo sapiens). The experiment in a line: Transactivation of RXRalpha (unknown origin) expressed in COS1 cells at 0.1 uM after 18 hrs by luciferase reporter gene assay relative to bexarotene. Type of data set: cell-based. The settings on record: COS-1. In short, it runs like this: as §1
Data set [4] shares this target. The experiment in a line: Transactivation of RXRalpha (unknown origin) expressed in COS1 cells at 1 uM after 18 hrs by luciferase reporter gene assay relative to bexarotene. Type of data set: cell-based. The settings on record: COS-1. The gist of the method:
as §1

For data set [5] the target is unchanged. The experiment in a line: Transactivation of RXRalpha (unknown origin) expressed in COS1 cells at 10 uM after 18 hrs by luciferase reporter gene assay relative to bexarotene. As to conditions: COS-1. The format is cell-based. The gist of the method: as §1
The test system of data set [6] is Mus musculus. The experiment in a line: Toxicity in ICR mouse assessed as change in renal function parameters at 30 mg/kg/day, po for 7 days. The format is organism-based. Also noted: route oral. The settings on record: in vivo, 168 h. The gist of the method:
(§2)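 Male ICR mice, 6−7 weeks old, four per cage, grouped by body weight. Oral 30 mg/kg or vehicle (1% ethanol/0.5% CMC in water, 10 mL/kg) once daily for 7 days, body weight recorded daily. After overnight fasting, mice were weighed under ether, and liver was removed and weighed. Serum was analysed on a dry-chemistry analyser for TG, TCHO, ALP, CRE, BUN and other markers. n = 7−23, ANOVA.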

For data set [7], the system named is Mus musculus. The experiment in a line: Toxicity in ICR mouse assessed as increase in blood triglyceride level at 30 mg/kg/day, po for 7 days. Also noted: route oral. The settings on record: in vivo, 168 h. Type of data set: organism-based. In short, it runs like this: as §2
Data set [8] deals with Mus musculus. The experiment in a line: Toxicity in ICR mouse assessed as weight gain at 30 mg/kg/day, po for 7 days relative to control. Also noted: route oral. The settings on record: in vivo, 168 h. The format is organism-based. In short, it runs like this: as §2
Data set [9] relates to Mus musculus. The experiment in a line: Toxicity against KKAy mouse assessed as creatinine level at 10 mg/kg/day, po for 14 days (reference value: 0.2 mg/dl). Type of data set: organism-based. As to conditions: in vivo, 336 h. The arrangement: route oral.
Data set [10] concerns Mus musculus. The experiment in a line: Toxicity against KKAy mouse assessed as total cholesterol level at 10 mg/kg/day, po for 14 days (reference value: 153.2 +/- 11.1 mg/dL). The format is organism-based. Also noted: route oral. As to conditions: in vivo, 336 h.
Data set [11] has as its system Mus musculus. In words: Toxicity against KKAy mouse assessed as plasma triglyceride level at 10 mg/kg/day, po for 14 days (reference value: 122.4 +/- 11.0 mg/dL). The settings on record: in vivo, 336 h. Type of data set: organism-based. Also noted: route oral.
The subject of data set [12] is Mus musculus. In words: Toxicity against KKAy mouse assessed as blood urea nitrogen level at 10 mg/kg/day, po for 14 days (reference value: 21.9 +/- 1.1 mg/dL). Type of data set: organism-based. The arrangement: route oral. The settings on record: in vivo, 336 h.
The test system of data set [13] is Mus musculus. In words: Toxicity against KKAy mouse assessed as plasma ALP level at 10 mg/kg/day, po for 14 days (reference value: 358.2 +/- 43.1 IU). Type of data set: organism-based. The arrangement: route oral. As to conditions: in vivo, 336 h.
The subject of data set [14] is Mus musculus. In words: Toxicity against KKAy mouse assessed as plasma gammaGTP level at 10 mg/kg/day, po for 14 days (reference value: 5.8 +/- 0.6 IU). The format is organism-based. The arrangement: route oral. As to conditions: in vivo, 336 h.
The test system of data set [15] is Mus musculus. In words: Toxicity against KKAy mouse assessed as plasma ALT level at 10 mg/kg/day, po for 14 days (reference value: 17.6 +/- 0.9 IU). The format is organism-based. Also noted: route oral. The settings on record: in vivo, 336 h.
Data set [16] has as its system Mus musculus. The experiment in a line: Toxicity against KKAy mouse assessed as plasma AST level at 10 mg/kg/day, po for 14 days (reference value: 49.6 +/- 2.3 IU). Type of data set: organism-based. The arrangement: route oral. As to conditions: in vivo, 336 h.

SMILES strings stand for the structures.

Consider `Cc1cc2c(cc1-n1c(N)nc3cc(C(=O)O)ccc31)C(C)(C)CCC2(C)C`, for which the maximal response (Emax) in data set [1] was determined as 103%. The compound also showed a concentration giving a half-maximal response (EC50) in data set [2] of 155 nM. The results for the Efficacy in data set [3], in data set [4] and in [5] were under 5%, 35% and 96%, respectively.

For the compound `Cc1cc2c(cc1-n1c(=O)[nH]c3cc(C(=O)O)ccc31)C(C)(C)CCC2(C)C`, the Efficacy in data set [3] is under 5%; in data set [4] it was under 5%; in data set [5], 22%.

`Cc1cc2c(cc1-n1c(=S)[nH]c3cc(C(=O)O)ccc31)C(C)(C)CCC2(C)C`: the Efficacy in data set [3] was under 5%; in data set [4], under 5%; in [5], 37%.

Consider `CCN(c1ccc2c(c1)C(C)(C)CCC2(C)C)c1ccc(C(=O)O)cn1`, for which the Activity entry with Mus musculus [6], with Mus musculus [7] and in the data set with Mus musculus [8] was “Non-toxic” each time. Moreover, in data set [2], a half-maximal response (EC50) required 3.8 nM. The Efficacy in data set [3] is 86%; in data set [4] it was 96%; in data set [5] it was 98%.

As to `Cc1cc2c(cc1-n1ccc3cc(C(=O)O)ccc31)C(C)(C)CCC2(C)C`, in data set [1], the maximum response (Emax) was 73%. In data set [2], this compound returned a concentration giving a half-maximal response (EC50) of 83 nM. Also, the values for the Efficacy in [3], in data set [4] and in [5] were 45%, 67% and 77%, respectively.

Consider `Cc1cc2c(cc1-n1c(C)nc3cc(C(=O)O)ccc31)C(C)(C)CCC2(C)C`, for which the Activity result in the data set on Mus musculus [6], in the data set with Mus musculus [7] and with Mus musculus [8] was “Non-toxic” throughout. For the same compound, the Emax in data set [1] was 94%. For the same compound, it took 367 nM to reach a half-maximal effect in data set [2] (EC50). The values for the Efficacy in data set [3], in data set [4] and in data set [5] were 28%, 70% and 80%, respectively.

`CCc1ccc(CCOc2ccc(CC3SC(=O)NC3=O)cc2)nc1` (centres undefined) [PIOGLITAZONE]: the Activity with Mus musculus [9] amounted to 0.2 mg/dL; in the data set on Mus musculus [10], 147.3 mg/dL; in the data set on Mus musculus [11], 124 mg/dL; in the data set on Mus musculus [12], 22.2 mg/dL; in the data set with Mus musculus [13], 395.7 IU; in the data set on Mus musculus [14], 7.3 IU. Further, the Activity turned out to be 21.3 IU in the data set with Mus musculus [15] and 45.3 IU with Mus musculus [16].

As for `Cc1cc2c(cc1-n1cnc3cc(C(=O)O)ccc31)C(C)(C)CCC2(C)C`, the Emax in data set [1] was determined as 75%. The concentration giving a half-maximal response (EC50) in data set [2] is 633 nM. Further, the Efficacy in data set [3] is under 5%; in data set [4] it was 52%; in [5], 72%.

Broadly, the Emax is the maximal effect, on the per cent scale that the assay sets. As a reminder, the EC50 is the concentration giving half of the maximal effect.

For the origin of these results see ChEMBL document CHEMBL2331224 (J Med Chem, 2013).
